From PubChem BioAssay
ARNT-TACC3 inh = disrupts binding between human ARNT and TACC3; Q9Y6A5; AlphaScreen His-ARNT PAS-B/GST-TACC3 binding, luminescence; TACC3 fragment carries E629A point mutation; inhibition, % at 9.99 µM; 390,000 compounds, 0.66% hits; AID 623870;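 active means mean inhibition of replicates at least 50% and at least half of replicates each reaching 50%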;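 further: 0% = complete ARNT plus TACC3 wells and 100% = ARNT alone without TACC3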
CaV13 ICDI inh = Disruptors of the CACNA1D IQ motif to Ca2+-dependent inactivation inhibitor domain association, primary screening, Förster resonance energy transfer in intact living …; HEK cells, CFP/YFP FRET ICDI-IQ, plate reader, 10 min; percent FRET-ratio fall versus neutral wells; AID 743397; 340,000 compounds, 0.098% hits; inhibition, % at 12.3 µM;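 active means mean replicate inhibition of at least 30% and at least 1% of replicates passing that level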;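 further: 0% = median of the neutral control wells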
CAL PDZ FP-1 = inhibitors of human CAL PDZ peptide binding; Q9HD26; purified CAL PDZ, TMR-peptide fluorescence polarization, 1 h; inhibition, % at 20 µM; 330,000 compounds, 0.02% hits;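 active means highest replicate inhibition of at least 40%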;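 further: plate controls were DMSO neutral control wells for no effect and unlabeled competitor peptide control wells for full effect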
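Test system: purified CerCALP PDZ construct; Compound dosing: one concentration, 20 µM compound; Also added: TMR-labelled reporter peptide T*-PRC34 bound in PDZ groove; Read-out: inhibition from polarization loss; Controls: unlabelled peptide and DMSO controls; Signal: FP readout, S and P plane fluorescence; Incubation: 1 h at RT.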
CAL PDZ FP-2 = blocks peptide binding to the human CAL PDZ domain. purified CAL PDZ, TMR-peptide fluorescence polarization, 1 h. inhibition, % at 24.9 µM. 300,000 compounds, 0.92% hits. Q9HD26;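 active means mean inhibition of at least 30% with at least half of replicates also reaching 30%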;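 further: 0% = DMSO neutral control and 100% = excess unlabeled competitor peptide PRC23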
Starred values were filed as active, the others as inactive. Most compounds without a hit are left out; they make up all but 1.2% or so of the library.

How did CCn1c(=NC(=O)CSC(C)=O)sc2cc(OC)ccc21 do in these assays?
ARNT-TACC3 inh: 10; CaV13 ICDI inh: 40*; CAL PDZ FP-1: -1

Results for CN1CCN(C(=O)/C(=C/c2cn(S(=O)(=O)N(C)C)c3ccccc23)NC(=O)c2ccccc2F)CC1 ?
ARNT-TACC3 inh: -2; CaV13 ICDI inh: -2; CAL PDZ FP-1: -2; CAL PDZ FP-2: 54*

What do the screens show for `COc1cc(-c2ccc3c(=O)c4ccccc4n(C)c3c2)cc(OC)c1OC`?
ARNT-TACC3 inh: -4; CaV13 ICDI inh: -6; CAL PDZ FP-1: -10; CAL PDZ FP-2: -8

What do the screens show for `O=C(O)c1cccc(-c2ccc(/C=N/Nc3nn[nH]n3)o2)c1`?
ARNT-TACC3 inh: 67*; CaV13 ICDI inh: -7; CAL PDZ FP-1: 0

Results for CCCS(=O)(=O)N1CCCC(C(=O)Oc2ccc(OC)cc2)C1 (stereo not drawn) ?
ARNT-TACC3 inh: -6; CaV13 ICDI inh: -3; CAL PDZ FP-1: 0; CAL PDZ FP-2: -5

How did COc1cnc(-c2ccccn2)nc1Sc1ccc(F)cc1 do in these assays?
ARNT-TACC3 inh: 46*; CaV13 ICDI inh: -7; CAL PDZ FP-1: -1; CAL PDZ FP-2: -1

Results for O=C(Nc1nnc(C2=COCCO2)o1)C1CCCCC1 ?
ARNT-TACC3 inh: 50*; CaV13 ICDI inh: 3; CAL PDZ FP-1: -1; CAL PDZ FP-2: 3

How did CCOc1ccc(NC(=O)CNC(=O)c2ccco2)cc1 do in these assays?
ARNT-TACC3 inh: -1; CaV13 ICDI inh: -21; CAL PDZ FP-1: -1; CAL PDZ FP-2: -1

How did O=C(CN1C(=O)c2ccccc2C1=O)NNC1=NS(=O)(=O)c2ccccc21 do in these assays?
ARNT-TACC3 inh: 0; CaV13 ICDI inh: -3; CAL PDZ FP-1: -1; CAL PDZ FP-2: 30*

How did COc1ccc(/C=N\NC(=S)SCN2C(=O)C3CCC(C)(C2=O)C3(C)C)cc1 (stereo not drawn) do in these assays?
ARNT-TACC3 inh: 7; CAL PDZ FP-1: -2; CAL PDZ FP-2: 0

Results for Cn1c(Oc2ccccc2NCc2cccc(Br)c2)cc(=O)n(C)c1=O ?
ARNT-TACC3 inh: 3; CAL PDZ FP-1: -1; CAL PDZ FP-2: 79*

How did CN1CCN(CC(=O)NN2CC(=O)N(c3ccc(F)cc3)CC2=O)CC1 do in these assays?
ARNT-TACC3 inh: -1; CaV13 ICDI inh: 3; CAL PDZ FP-1: 0; CAL PDZ FP-2: 52*

How did COc1ccc(C(C[N+](=O)[O-])c2c(-c3ccccc3)cc3ccccn23)cc1 (stereo not drawn) do in these assays?
ARNT-TACC3 inh: -8; CaV13 ICDI inh: -5; CAL PDZ FP-1: -1; CAL PDZ FP-2: 85*

How did CCOC(=O)c1c(C)n(C)c2ccc(OCC(O)CN3CCC(C)CC3)cc12 (stereo not drawn) do in these assays?
ARNT-TACC3 inh: 0; CaV13 ICDI inh: 40*; CAL PDZ FP-1: -1; CAL PDZ FP-2: 2

What do the screens show for `O=C(N/N=C/c1cccc2ccccc12)c1ccncc1`?
ARNT-TACC3 inh: 5; CaV13 ICDI inh: -2; CAL PDZ FP-1: -2

How did COc1ccc(NC(=O)Nc2ccc3c(c2)C(=O)N([C@@H](C)CO)C[C@H](C)[C@H](CN(C)Cc2ccccc2)O3)cc1 do in these assays?
ARNT-TACC3 inh: 1

How did CN(CC(=O)Nc1cc(Cl)ccc1C#N)C1CCS(=O)(=O)C1 (stereo not drawn) do in these assays?
ARNT-TACC3 inh: 4; CaV13 ICDI inh: -6; CAL PDZ FP-1: -1; CAL PDZ FP-2: 85*

How did O=C(Nc1ccccc1NC(=O)c1ccc(F)cc1)c1ccc(F)cc1 do in these assays?
ARNT-TACC3 inh: -2; CaV13 ICDI inh: -20; CAL PDZ FP-1: 0; CAL PDZ FP-2: 1

What do the screens show for `CC(OC(=O)c1cc(S(=O)(=O)N2CCOCC2)ccc1Br)C(=O)N1CCOCC1` (stereo not drawn)?
ARNT-TACC3 inh: 6; CaV13 ICDI inh: -2; CAL PDZ FP-1: -1; CAL PDZ FP-2: 43*

How did Cc1c(N/N=C(\C#N)C(=O)c2ccc(Cl)cc2)c(=O)n(-c2ccccc2)n1C do in these assays?
ARNT-TACC3 inh: 60*; CaV13 ICDI inh: -22; CAL PDZ FP-1: -1; CAL PDZ FP-2: -2

How did CCN1CCN(c2nc(N)c([N+](=O)[O-])c(Nc3cccc(C)c3)n2)CC1 do in these assays?
ARNT-TACC3 inh: -6; CaV13 ICDI inh: -3; CAL PDZ FP-1: -3; CAL PDZ FP-2: -2

How did CC(C)CC#Cc1ccc2c(c1)O[C@H](CN(C)C(=O)CN(C)C)[C@@H](C)CN([C@H](C)CO)S2(=O)=O do in these assays?
ARNT-TACC3 inh: 0

What do the screens show for `CN1C(=O)c2cc(NC(=O)Cc3ccccc3)ccc2OC[C@H]2O[C@@H](CC(=O)NCC3CC3)CC[C@H]21`?
ARNT-TACC3 inh: -2

Results for C[C@@H]1CN([C@H](C)CO)C(=O)c2c(c3ccccc3n2C)-c2ccccc2CO[C@@H]1CN(C)C(=O)C1CC1 ?
ARNT-TACC3 inh: -9

What do the screens show for `O=C(NC1CCCN(c2ccc(C(F)(F)F)cn2)C1)c1cc(Cl)ccc1F` (stereo not drawn)?
ARNT-TACC3 inh: -2; CAL PDZ FP-1: 0; CAL PDZ FP-2: -8

What do the screens show for `CN(C)c1ccc(C=C2C(=O)OC(C)(C)OC2=O)cc1`?
ARNT-TACC3 inh: -13; CaV13 ICDI inh: -4; CAL PDZ FP-1: -1; CAL PDZ FP-2: -5

How did Cc1cc(C=C(C#N)C#N)c(C)n1-c1ccccc1 do in these assays?
ARNT-TACC3 inh: -3; CaV13 ICDI inh: -3; CAL PDZ FP-1: 1; CAL PDZ FP-2: -4

Results for CCCN1C[C@H](C)[C@@H](OC)CN(C)C(=O)c2ccc(NC(=O)c3ccc(F)cc3)cc2OC[C@H]1C ?
ARNT-TACC3 inh: 4

What do the screens show for `Cc1oc(/N=C/c2ccccc2O)c(C#N)c1C`?
ARNT-TACC3 inh: -4; CaV13 ICDI inh: -8; CAL PDZ FP-2: -2

How did CCOC(=O)Cn1c(=O)oc2cc(S(=O)(=O)N(C)Cc3ccccc3)ccc21 do in these assays?
ARNT-TACC3 inh: -4; CaV13 ICDI inh: -6; CAL PDZ FP-1: 0; CAL PDZ FP-2: 76*

Results for COc1ccc(S(=O)(=O)N2CCC(C(=O)NCCC(=O)Nc3cccc(Cl)c3)CC2)cc1 ?
ARNT-TACC3 inh: -1; CaV13 ICDI inh: -6; CAL PDZ FP-1: -2; CAL PDZ FP-2: 41*

Results for Oc1ccc(CNc2ccc(F)cc2)c2cccnc12 ?
CaV13 ICDI inh: -9; CAL PDZ FP-1: 0; CAL PDZ FP-2: 3

What do the screens show for `O=C(/C=C/c1ccccc1Cl)N(Cc1ccccc1)C1CCS(=O)(=O)C1` (stereo not drawn)?
ARNT-TACC3 inh: 9; CaV13 ICDI inh: -5; CAL PDZ FP-1: -4; CAL PDZ FP-2: 6

How did CN1CCN(CCCNC(=O)CN2C(=O)COc3ccccc32)CC1 do in these assays?
ARNT-TACC3 inh: -3; CaV13 ICDI inh: -3; CAL PDZ FP-1: 0

What do the screens show for `COc1ccc2oc(=O)c(C(=O)Nc3ccccc3O)cc2c1`?
ARNT-TACC3 inh: -2; CaV13 ICDI inh: -17; CAL PDZ FP-1: 18; CAL PDZ FP-2: 78*
